Screening results: PubChem BioAssay, several laboratories
An excerpt weighted towards active compounds, which were near 4.9% of everything screened.
STAT1 activator – STAT1 signaling activators, primary screen, cell-based, HTS, luciferase reporter | NIH 3T3 STAT1-luciferase reporter, IFN-gamma, luminescence; 100% = IFN-gamma alone, no compound | activation (% of control), % at 5.5 µM | 2.6% of 200,000 active | AID 932, 2007;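 active means activation above the screen-wide mean activation plus 3 SD, cut at about 130% in these data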;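 further: raw ratio to IFN-gamma control signal so 100% means no change and 0% no light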
APP 5'UTR act – activators of APP 5'UTR luciferase reporter, primary screen, SH-SY5Y cells; SH-SY5Y APP 5'UTR luciferase reporter, luminescence; zero percent = DMSO vehicle wells; activation, % at 2 µM; 1% of 190,000 active; AID 1276, 2008;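 active means activation above a set limit, based on mean plus 3 SD of controls, cut at about 140% in these data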
STAT3 inh – IL-6 driven STAT3 reporter inhibitors, primary screen, U3A cells, luciferase, luminescence, MLSCN library; IL-6 STAT3-luciferase reporter; host cell line lacks STAT1; inhibition, % at 5.5 µM; 0.89% of 190,000 active; AID 862, 2007;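 active means inhibition above the mean inhibition across all screened compounds plus 3 SD, cut at about 44% in these data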;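 further: 0% = DMSO only wells and 100% = 100 µM nifuroxazide control wells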
STAT3 activator – IL-6 driven STAT3 reporter potentiators, primary screen, U3A cells, luciferase, luminescence, MLSCN library; 0.91% of 190,000 active; activation (% of control), % at 5.6 µM; IL-6 STAT3-luciferase reporter; 100% = signal with IL-6 EC80 alone;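 active means activation above the screen-wide mean of compound activation plus 3 SD, cut at about 130% in these data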;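 further: 0% = background luminescence of wells with medium and substrate only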
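System – human U3A cells carrying STAT3-luciferase construct · Probe or stimulus – Interleukin-6, 33 ng/mL · Schedule – compound 1 h, then IL-6 6 h at 37 °C · Signal – luminescence from STAT3-driven luciferase reporter · Evaluation – percent of IL-6-only median luminescence · Benchmarks – IL-6-only high control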
NF-kB expr up – activators of NF-kB expression in neurons, primary screen, cell-based, HTS. fold change at 12.5 µM. human neuronal cells, NF-kB reporter expression; hits give high values. 1.6% of 190,000 active; in the data active means fold change above about 3.3
STAT1 blocker – STAT1 signaling inhibitors, primary screen, cell-based, HTS, luciferase reporter | NIH 3T3 STAT1-luciferase reporter, IFN-gamma, luminescence | 0.35% of 200,000 active | inhibition, % at 5.5 µM;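 active means inhibition above a set limit, the mean inhibition across all tested compounds plus 3 SD, cut at about 34% in these data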;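 further: 0% = IFN-gamma with DMSO and 100% = IFN-gamma with 300 µM nifuroxazide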
* hit, by the source's call; x = not tested or not shown.

SMILES	STAT1 activator	APP 5'UTR act	STAT3 inh	STAT3 activator	NF-kB expr up	STAT1 blocker
COc1ccc(C(O)c2nc3ccccc3s2)cc1 (configuration not stated)	106	-1	26	78	1.2	-7
Cc1ccc(NC(=O)C2OCCc3ccccc32)cc1 (configuration not stated)	111	22	7	98	1.7	-12
N#C/C(=C\c1ccccc1)c1ccccn1	130*	46	8	94	1.9	-32
CC(C)(C)c1ccc(C(=O)Nc2cnccn2)cc1	116	173*	37	71	6.4*	-17
O=C(Nc1ccc2c(c1)CCC2)C1CCCN(c2ncccn2)C1 (configuration not stated)	144*	59	-2	106	2.6	-47
COc1ccc(C(=O)CN2C(=O)NC3(CCCCC3)C2=O)cc1OC	98	0	7	98	0.95	1
O=C(CSc1nnc(-c2ccc(O)cc2)o1)N1CCOCC1	114	1	3	103	1.6	-17
CCOC(=O)c1nn(-c2ccc(C)cc2)cc1C(=O)c1ccccc1	144*	145*	6	93	6.6*	-48
CCc1ccc(NC(=O)CSCc2ccc(C(=O)O)cc2)cc1	109	1	0	105	x	-10
Cc1ccc(Nc2nc3ccccc3[nH]2)nc1	125	100	-5	106	5.4*	-27
Cc1cccc(S(=O)(=O)NCCc2ccccc2)c1	106	5	2	103	1	-10
c1ccc(-c2nc(-c3cccnc3)n[nH]2)cc1	121	17	14	90	1.4	-23
COC(=O)c1ccc(NC(=S)NC2CC3CCC2C3)cc1 (configuration not stated)	123	19	0	98	2.1	-25
CCCCSc1nnc2c(n1)[nH]c1ccccc12	140*	30	21	80	2.3	-43
O=[N+]([O-])c1cccc(-c2csc(Nc3ccccc3)n2)c1	143*	83	-46	147*	2.6	-49
C/C(=N\Nc1nccnc1Cl)c1ccc(F)cc1	134*	93	7	96	0.87	-39
O=S(=O)(NC(=NCc1ccccc1)c1ccc(F)cc1)c1ccc(Cl)cc1	88	19	-2	108	1.2	12
Cc1ccc(C2=NCN(c3ccc(C(=O)O)cc3)C(=S)N2)cc1	136*	28	-5	106	1.8	-37
CN1CCN(NC(=O)CN2C(=O)/C(=C/c3c(Cl)cccc3Cl)SC2=S)CC1	100	3	-43	135*	1.3	0
CC(C)n1c(SCC(=O)Nc2nc3c(s2)CCCC3)nc2c1c(=O)n(C)c(=O)n2C	82	12	-16	114	0.31	24
COc1ccc(C(=O)N=c2sc3ccccc3n2C)cc1	141*	163*	-40	134*	8.1*	-46
Clc1ccccc1-c1nc(-c2cccnc2)no1	129*	111	-21	120	1.4	-31
O=C(CCC1CCCN(C2C3CC4CC(C3)CC2C4)C1)NCc1ccc(F)c(F)c1 (configuration not stated)	99	12	1	110	1.4	1
CCCCc1ccc(-c2ccc(Br)cc2O)nc1	140*	29	26	82	5.5*	-43
COc1ccc(/C(N)=N/OC(=O)c2cccc([N+](=O)[O-])c2C)cc1OC	112	0	22	84	1.3	-13
SMILES	STAT1 activator	APP 5'UTR act	STAT3 inh	STAT3 activator	NF-kB expr up	STAT1 blocker
Cc1ccc2nc(-c3ccc(NC(=O)CN4CCN(C(=O)c5ccco5)CC4)cc3)sc2c1	128	149*	4	97	4.4*	-30
COC(=O)c1ccc(-c2ccc(F)cc2)nc1C	132*	128	7	94	1.3	-36
CCCCN1C(=O)/C(=C2/Sc3ccccc3N2C)S/C1=N\c1ncn[nH]1	97	-5	13	92	0.85	2
O=C(N/C(=C\c1cccc([N+](=O)[O-])c1)C(=O)N(CCO)CCO)c1ccco1	99	-3	-9	112	1	0
O=C(COC(=O)c1ccc2ccccc2n1)NCc1ccccc1	98	-26	0	106	1.2	1
O=c1c2ccccc2cnn1-c1ccc(Cl)nn1	111	8	16	88	1.4	-14
Fc1ccccc1-c1nc(NCCCN2CCOCC2)c2ccccc2n1	96	-5	0	108	0.79	4
Cc1cccc(C(=O)N/N=C/c2ccccn2)c1	136*	22	-9	106	1.7	-41
O=C(Nc1cccc(C(=O)O)c1)Nc1ccccc1Cl	26	65	89*	29	1.7	79*
Cc1ccc(NC(=O)CSc2nnc(-c3cccnc3)s2)cc1	99	-7	-3	105	1.2	1
O=C(O)C1CCCCC1C(=O)Nc1cccc2ccccc12 (configuration not stated)	143*	5	16	89	1.2	-46
O=C1NC(=O)/C(=C\c2ccc(Oc3cnccn3)cc2)S1	140*	33	-35	129	2.2	-43
N/C(=N\OC(=O)COc1ccc(Cl)cc1Br)c1cccnc1	146*	87	2	104	2.9	-54
CCc1ccc(C(=O)Nc2ccc(OC)c(S(=O)(=O)N3CCOCC3)c2)cc1	88	10	16	87	0.85	13
O=C(Nc1ccccc1)N1CC=C(c2ccccc2)CC1	145*	56	19	87	2.2	-48
N/C(=N\OC(=O)c1cccc([N+](=O)[O-])c1)c1ccccn1	133*	77	16	91	2.3	-35
Cc1cc(Sc2nc(N(C)C)nc(N(C)C)n2)nc(Cl)n1	98	-7	9	96	1.3	2
O=C(NCCc1ccc(Cl)cc1)C1CCN(c2ncccn2)CC1	106	-20	1	104	1.2	-8
O=C(Nc1nc(-c2nc3ccccc3s2)cs1)C1COc2ccccc2O1 (configuration not stated)	132*	36	-9	107	3	-34
CCCSc1ncnc2c1oc1ccccc12	118	-3	12	91	1.5	-20
CC[n+]1c(/C=C/C=C/N(C(C)=O)c2ccccc2)sc2cc(OC)ccc21	93	-34	-5	102	0.82	8
CC(C)NC(=O)NC(=O)COC(=O)c1ncc(Cl)c(Cl)c1Cl	100	6	9	96	1.1	-2
Cc1ccc(OCc2nc(-c3ccccn3)n[nH]2)cc1	91	26	-2	106	13*	9
CCCc1nc2ccc(NC(C)=O)cc2c(=O)n1Cc1ccc(Cl)cc1	143*	105	-14	114	3.7*	-47
CCCCCOc1ccc(OC(=O)c2ccncc2)cc1	105	-12	2	101	3.8*	-6
